Experiment [1] deals with T1, Sodium-dependent dopamine transporter (Rattus norvegicus, UniProt P23977). Description: Inhibition of [3H]dopamine […] to rat striatal synaptosome dopamine transporter. It is filed as tissue-based, Brain.
The target of experiment [2] is T1, Sodium-dependent dopamine transporter. In words: Binding affinity towards dopamine transporter using [3H]-mazindol as radioligand in rat striatal membranes. It is filed as cell membranes. The method, boiled down: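 Competition assay: test analogues displace [3H]mazindol binding in rat striatal membranes. This radioligand labels a single high-affinity, sodium-dependent cocaine site on the dopamine carrier.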

The structures appear in SMILES notation.

A word on the Ki: it is a measure of affinity in units of concentration, obtained from inhibition or displacement. A high value points to weaker binding.

T1 sequence (P23977 whole entry): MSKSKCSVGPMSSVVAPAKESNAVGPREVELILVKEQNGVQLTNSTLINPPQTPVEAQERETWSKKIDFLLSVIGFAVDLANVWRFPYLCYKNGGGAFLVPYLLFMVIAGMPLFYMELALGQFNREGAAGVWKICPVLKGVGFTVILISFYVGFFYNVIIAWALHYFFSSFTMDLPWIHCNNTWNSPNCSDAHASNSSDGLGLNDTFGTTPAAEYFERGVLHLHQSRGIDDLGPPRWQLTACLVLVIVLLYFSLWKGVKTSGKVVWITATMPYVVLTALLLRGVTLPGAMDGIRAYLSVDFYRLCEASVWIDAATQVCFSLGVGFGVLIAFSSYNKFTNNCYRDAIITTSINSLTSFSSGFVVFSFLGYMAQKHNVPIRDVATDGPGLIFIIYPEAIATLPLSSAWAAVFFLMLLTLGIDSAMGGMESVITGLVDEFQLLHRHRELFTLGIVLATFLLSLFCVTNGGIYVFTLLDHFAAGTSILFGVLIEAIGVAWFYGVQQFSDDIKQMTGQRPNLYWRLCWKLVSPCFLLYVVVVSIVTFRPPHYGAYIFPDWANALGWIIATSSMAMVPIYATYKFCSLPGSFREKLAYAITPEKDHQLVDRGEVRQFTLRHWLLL

For `CN1C2CCC1[C@@H](CCc1ccccc1)[C@@H](c1ccc(Cl)cc1)C2` (stereo not given in full), the Ki in experiment [1] amounted to 1.54 nM; in experiment [2], 1.46 nM.
Take `CN1C2CCC1[C@@H](/C=C\Cl)[C@@H](c1ccc(Cl)cc1)C2` (stereo not given in full): the Ki in experiment [1] was 0.88 nM; in experiment [2], 0.22 nM.
With `CC[C@@H]1C2CCC(C[C@@H]1c1ccc(Cl)cc1)N2C` (stereo not given in full), the Ki worked out at 2.35 nM in experiment [1] and 2.17 nM in experiment [2].
On the same counts, the results for `C=C[C@@H]1C2CCC(C[C@@H]1c1ccc(Cl)cc1)N2C` (stereo not given in full) are 2.47 nM and 0.59 nM.
Consider `CN1C2CCC1[C@@H](/C=C/Cl)[C@@H](c1ccc(Cl)cc1)C2` (stereo not given in full), for which the Ki in experiment [1] worked out at 1.13 nM; in experiment [2], 0.42 nM.
For `CCC[C@@H]1C2CCC(C[C@@H]1c1ccc(Cl)cc1)N2C` (stereo not given in full), the Ki was found to be 1.08 nM in experiment [1] and 0.94 nM in experiment [2].
As for `CCCCCC[C@@H]1C2CCC(C[C@@H]1c1ccc(Cl)cc1)N2C` (stereo not given in full), the values for the Ki in experiment [1] and in experiment [2] were 271 nM and 156 nM, respectively.
Regarding `CCC[C@@H]1C2CCC(C[C@@H]1c1ccccc1)N2C` (stereo not given in full), the Ki in experiment [1] was found to be 1.61 nM; in experiment [2], 1.87 nM.
In the case of `CCCC[C@@H]1C2CCC(C[C@@H]1c1ccc(Cl)cc1)N2C` (stereo not given in full), the Ki in experiment [1] was found to be 0.84 nM; in experiment [2] it was 1.21 nM.
On the same counts, the results for `COC(=O)C1C2CC[C@H](C[C@@H]1c1ccc(Cl)cc1)N2C` (stereo not given in full) are 2.85 nM and 0.83 nM.

These data come from ChEMBL document CHEMBL1128503 (J Med Chem, 1995).
